{"source": "ChEMBL document CHEMBL4428066", "about": "“Small Molecule Reversible Inhibitors of Bruton's Tyrosine Kinase (BTK): Structure-Activity Relationships Leading to the Identification of 7-(2-Hydroxypropan-2-yl)-4-[2-methyl-3-(4-oxo-3,4-dihydroquinazolin-3-yl)phenyl]-9H-carbazole-1-carboxamide (BMS-935177)” (J Med Chem, 2016)", "key": {"[1]": {"assay": "AUC in Beagle dog plasma at 2 mg/kg, administered through oral gavage after 0.25 to 48 hrs by LC/MS/MS analysis", "assay_type": "ADME, organism-based, Canis lupus familiaris", "design": "time 0.25-48 hr, dose 2 mg/kg, route oral"}, "[2]": {"assay": "Protein binding in human serum", "assay_type": "ADME, cell-free", "settings": "read-out: PB (converted)"}, "[3]": {"molecular_target": "Tyrosine-protein kinase Lyn (Homo sapiens, UniProt P07948)", "sequence (P07948 whole entry)": "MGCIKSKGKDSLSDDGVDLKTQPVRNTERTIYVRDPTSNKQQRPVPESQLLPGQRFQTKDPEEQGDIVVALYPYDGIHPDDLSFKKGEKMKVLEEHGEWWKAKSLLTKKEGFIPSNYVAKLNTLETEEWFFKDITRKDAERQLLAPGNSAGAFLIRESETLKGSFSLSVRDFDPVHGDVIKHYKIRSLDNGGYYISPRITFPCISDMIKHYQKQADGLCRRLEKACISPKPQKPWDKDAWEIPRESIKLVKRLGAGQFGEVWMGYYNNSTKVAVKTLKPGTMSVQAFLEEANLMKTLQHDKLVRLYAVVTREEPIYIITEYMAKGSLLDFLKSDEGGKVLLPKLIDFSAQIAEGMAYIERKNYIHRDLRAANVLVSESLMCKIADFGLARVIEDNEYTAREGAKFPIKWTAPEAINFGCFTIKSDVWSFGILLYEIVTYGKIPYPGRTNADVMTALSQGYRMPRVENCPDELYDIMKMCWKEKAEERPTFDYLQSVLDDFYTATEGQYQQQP", "assay": "Inhibition of partial length human LYN expressed in bacterial system"}, "[4]": {"molecular_target": "High affinity nerve growth factor receptor (Homo sapiens, UniProt P04629)", "assay": "Inhibition of partial length human TRKA expressed in mammalian system"}, "Cytochrome P450 2C8": {"molecular_target": "Cytochrome P450 2C8 (Homo sapiens, UniProt P10632)", "sequence (P10632 whole entry)": "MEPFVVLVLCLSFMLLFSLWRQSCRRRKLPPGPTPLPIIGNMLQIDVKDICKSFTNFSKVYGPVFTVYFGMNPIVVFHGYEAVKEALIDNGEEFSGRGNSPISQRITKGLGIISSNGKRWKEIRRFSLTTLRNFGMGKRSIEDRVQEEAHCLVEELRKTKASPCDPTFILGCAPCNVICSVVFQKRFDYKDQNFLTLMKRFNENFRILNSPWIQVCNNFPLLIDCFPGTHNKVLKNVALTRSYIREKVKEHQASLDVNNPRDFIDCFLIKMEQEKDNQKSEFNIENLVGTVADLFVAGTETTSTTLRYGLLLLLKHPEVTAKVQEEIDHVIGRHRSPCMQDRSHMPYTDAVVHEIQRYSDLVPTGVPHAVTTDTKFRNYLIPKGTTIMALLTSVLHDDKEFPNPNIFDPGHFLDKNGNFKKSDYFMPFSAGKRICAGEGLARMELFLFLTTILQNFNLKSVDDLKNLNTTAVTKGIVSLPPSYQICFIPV", "assay": "Inhibition of human liver microsomes CYP2C8 after 30 mins in presence of NADPH", "assay_type": "ADME"}, "[5]": {"assay": "Plasma clearance in cynomolgus monkey at 2 mg/kg, iv through bolus administration after 0.167 to 48 hrs by LC/MS/MS analysis", "assay_type": "ADME, organism-based, Macaca fascicularis"}, "[6]": {"assay": "Volume of distribution in steady state in Beagle dog at 2 mg/kg, iv through bolus administration after 0.167 to 48 hrs by LC/MS/MS analysis", "assay_type": "ADME, organism-based, Canis lupus familiaris", "settings": "in vivo, read-out: Vdss"}, "Mus musculus [7]": {"tested_on": "Mus musculus", "assay": "Antiarthritic activity in DBA/1 mouse model of collagen-induced arthritis inflammation assessed as protection against bone mass loss dosed daily and orally beginning on day of primary immunization by microcomputed tomography imaging analysis", "assay_type": "functional, organism-based"}, "[8]": {"assay": "Permeability of the compound at pH 5.5 by PAMPA", "assay_type": "ADME", "settings": "read-out: permeability"}, "[9]": {"molecular_target": "Tyrosine-protein kinase Tec (Homo sapiens, UniProt P42680)", "sequence (P42680 whole entry)": "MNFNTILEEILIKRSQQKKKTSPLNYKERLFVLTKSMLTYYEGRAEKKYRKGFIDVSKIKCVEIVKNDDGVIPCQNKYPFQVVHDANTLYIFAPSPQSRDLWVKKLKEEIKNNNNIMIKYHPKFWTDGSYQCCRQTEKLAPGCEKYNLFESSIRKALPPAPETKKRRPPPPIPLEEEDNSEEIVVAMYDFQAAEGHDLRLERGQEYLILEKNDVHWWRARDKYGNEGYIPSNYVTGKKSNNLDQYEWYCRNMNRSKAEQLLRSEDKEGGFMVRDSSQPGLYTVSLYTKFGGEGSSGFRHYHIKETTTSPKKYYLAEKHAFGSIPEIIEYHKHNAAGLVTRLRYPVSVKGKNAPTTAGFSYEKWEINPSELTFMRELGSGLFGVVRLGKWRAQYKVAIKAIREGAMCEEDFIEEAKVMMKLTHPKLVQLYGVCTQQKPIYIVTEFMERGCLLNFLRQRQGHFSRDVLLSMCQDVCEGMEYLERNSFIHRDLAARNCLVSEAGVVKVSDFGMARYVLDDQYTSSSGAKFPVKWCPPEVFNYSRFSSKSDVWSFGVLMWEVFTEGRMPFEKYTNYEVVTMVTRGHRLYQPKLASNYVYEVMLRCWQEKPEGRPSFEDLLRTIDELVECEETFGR", "assay": "Inhibition of partial length human TEC expressed in bacterial system"}, "Mus musculus [10]": {"tested_on": "Mus musculus", "assay": "Antiarthritic activity in DBA/1 mouse model of collagen-induced arthritis inflammation assessed as protection against fusion of small bones dosed daily and orally beginning on day of primary immunization by microcomputed tomography imaging analysis", "assay_type": "functional, organism-based"}, "[11]": {"molecular_target": "Tyrosine-protein kinase BTK (Mus musculus, UniProt P35991)", "sequence (P35991 whole entry)": "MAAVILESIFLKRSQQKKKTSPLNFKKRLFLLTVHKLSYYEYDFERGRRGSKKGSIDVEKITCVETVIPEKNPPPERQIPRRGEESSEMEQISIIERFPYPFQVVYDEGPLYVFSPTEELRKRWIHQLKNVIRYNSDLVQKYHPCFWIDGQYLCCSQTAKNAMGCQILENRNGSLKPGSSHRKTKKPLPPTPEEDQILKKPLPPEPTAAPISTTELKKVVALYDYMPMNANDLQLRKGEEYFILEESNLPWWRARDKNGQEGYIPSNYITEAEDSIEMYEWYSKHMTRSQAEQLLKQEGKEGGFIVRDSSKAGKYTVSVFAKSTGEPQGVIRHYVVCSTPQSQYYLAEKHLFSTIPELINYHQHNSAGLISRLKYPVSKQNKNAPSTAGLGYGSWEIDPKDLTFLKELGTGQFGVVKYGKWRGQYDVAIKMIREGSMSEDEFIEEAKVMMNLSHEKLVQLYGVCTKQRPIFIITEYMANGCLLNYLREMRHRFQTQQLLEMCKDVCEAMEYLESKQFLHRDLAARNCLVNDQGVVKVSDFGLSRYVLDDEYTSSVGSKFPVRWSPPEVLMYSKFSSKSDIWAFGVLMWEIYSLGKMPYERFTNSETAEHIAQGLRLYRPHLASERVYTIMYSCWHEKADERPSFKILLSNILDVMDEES", "assay": "Inhibition of BTK in mouse whole blood assessed as suppression of BCR/anti-IgM stimulated CD69 surface expression on B cells after 18 hrs by FACS analysis", "assay_type": "tissue-based", "in_short": "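Mouse whole blood stimulated through the BCR; CD69 on the B-cell surface read by FACS with gating on B cells. IC50 reported as mean ± standard deviation of three determinations.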"}, "[12]": {"molecular_target": "Receptor tyrosine-protein kinase erbB-4 (Homo sapiens, UniProt Q15303)", "assay": "Inhibition of partial length human HER4 expressed in bacterial system"}, "[13]": {"molecular_target": "Proto-oncogene tyrosine-protein kinase Src (Homo sapiens, UniProt P12931)", "sequence (P12931 2-536 limits assumed)": "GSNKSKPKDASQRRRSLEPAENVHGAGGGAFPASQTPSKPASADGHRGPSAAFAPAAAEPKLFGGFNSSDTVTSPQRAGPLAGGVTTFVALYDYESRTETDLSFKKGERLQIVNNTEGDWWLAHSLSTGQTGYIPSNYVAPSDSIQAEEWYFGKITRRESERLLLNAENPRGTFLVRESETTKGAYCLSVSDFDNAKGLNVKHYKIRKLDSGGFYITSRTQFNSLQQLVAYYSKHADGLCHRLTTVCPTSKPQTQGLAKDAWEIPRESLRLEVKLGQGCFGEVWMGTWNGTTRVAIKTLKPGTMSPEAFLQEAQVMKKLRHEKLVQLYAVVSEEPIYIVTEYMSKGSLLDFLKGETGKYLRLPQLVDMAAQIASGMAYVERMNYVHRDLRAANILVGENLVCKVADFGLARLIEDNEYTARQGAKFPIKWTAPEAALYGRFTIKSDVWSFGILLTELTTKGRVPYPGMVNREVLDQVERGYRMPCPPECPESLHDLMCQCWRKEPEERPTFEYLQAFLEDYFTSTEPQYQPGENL", "assay": "Inhibition of partial length human SRC expressed in bacterial system"}, "Mus musculus [14]": {"tested_on": "Mus musculus", "assay": "Antiarthritic activity in DBA/1 mouse model of collagen-induced arthritis inflammation assessed reduction in disease severity at 20 to 30 mg/kg, po dosing daily starting on day of primary immunization", "assay_type": "functional", "design": "scale not given: the % may be the effect or the level left"}, "Cytochrome P450 1A2": {"molecular_target": "Cytochrome P450 1A2 (Homo sapiens, UniProt P05177)", "sequence (P05177 whole entry)": "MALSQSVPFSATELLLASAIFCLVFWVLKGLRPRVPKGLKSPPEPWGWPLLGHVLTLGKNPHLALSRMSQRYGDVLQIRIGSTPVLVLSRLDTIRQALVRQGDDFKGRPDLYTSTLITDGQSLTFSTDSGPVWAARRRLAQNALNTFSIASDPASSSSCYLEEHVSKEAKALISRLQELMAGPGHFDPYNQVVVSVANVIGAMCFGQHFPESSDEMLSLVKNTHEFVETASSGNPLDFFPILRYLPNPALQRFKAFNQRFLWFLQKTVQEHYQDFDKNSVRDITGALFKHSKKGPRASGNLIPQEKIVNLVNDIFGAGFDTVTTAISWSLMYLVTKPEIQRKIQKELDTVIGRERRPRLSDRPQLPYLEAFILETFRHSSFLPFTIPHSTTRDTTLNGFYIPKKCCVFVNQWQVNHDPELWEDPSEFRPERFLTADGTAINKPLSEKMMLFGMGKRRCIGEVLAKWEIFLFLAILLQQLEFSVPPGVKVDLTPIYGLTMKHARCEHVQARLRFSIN", "assay": "Inhibition of human liver microsomes CYP1A2 after 30 mins in presence of NADPH", "assay_type": "ADME"}, "[15]": {"assay": "Cmax in Sprague-Dawley rat plasma at 5 mg/kg, administered through oral gavage by LC/MS/MS analysis", "assay_type": "ADME, organism-based", "design": "dose 5 mg/kg, route oral"}, "[16]": {"molecular_target": "Proto-oncogene tyrosine-protein kinase receptor Ret (Homo sapiens, UniProt P07949)", "assay": "Inhibition of partial length human RET expressed in bacterial system"}, "Mus musculus [17]": {"tested_on": "Mus musculus", "assay": "Antiarthritic activity in po dosed CIA DBA/1 mouse model assessed as reduction of disease severity after 21 days", "assay_type": "functional, organism-based"}, "[18]": {"assay": "Tmax in Sprague-Dawley rat plasma at 5 mg/kg, administered through oral gavage by LC/MS/MS analysis", "assay_type": "ADME, organism-based"}, "[19]": {"molecular_target": "Tyrosine-protein kinase JAK2 (Homo sapiens, UniProt O60674)", "assay": "Inhibition of partial length human JAK2 expressed in bacterial system"}, "[20]": {"assay": "AUC in cynomolgus monkey plasma at 2 mg/kg, administered through oral gavage after 0.25 to 48 hrs by LC/MS/MS analysis", "assay_type": "ADME, organism-based, Macaca fascicularis", "design": "time upper 48 hr, dose 2 mg/kg, time lower 0.25 hr, route oral"}, "[21]": {"assay": "Tmax in Beagle dog plasma at 2 mg/kg, administered through oral gavage after 0.25 to 48 hrs by LC/MS/MS analysis", "assay_type": "ADME, organism-based, Canis lupus familiaris"}, "Cytochrome P450 2C9": {"molecular_target": "Cytochrome P450 2C9 (Homo sapiens, UniProt P11712)", "sequence (P11712 whole entry)": "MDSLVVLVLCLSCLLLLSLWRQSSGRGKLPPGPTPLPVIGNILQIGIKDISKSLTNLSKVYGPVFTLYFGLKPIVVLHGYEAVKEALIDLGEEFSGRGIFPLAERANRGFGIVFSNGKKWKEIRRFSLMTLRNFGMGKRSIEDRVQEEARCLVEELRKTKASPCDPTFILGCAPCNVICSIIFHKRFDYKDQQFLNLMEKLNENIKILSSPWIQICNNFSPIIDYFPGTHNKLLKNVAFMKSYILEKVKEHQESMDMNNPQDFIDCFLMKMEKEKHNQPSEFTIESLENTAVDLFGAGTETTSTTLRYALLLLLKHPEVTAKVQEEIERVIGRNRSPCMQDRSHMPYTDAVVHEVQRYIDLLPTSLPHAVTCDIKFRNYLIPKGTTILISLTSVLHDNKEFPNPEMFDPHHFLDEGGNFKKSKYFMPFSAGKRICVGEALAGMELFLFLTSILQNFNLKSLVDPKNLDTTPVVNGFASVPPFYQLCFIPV", "assay": "Inhibition of human liver microsomes CYP2C9 after 30 mins in presence of NADPH", "assay_type": "ADME"}, "[22]": {"molecular_target": "Tyrosine-protein kinase TXK (Homo sapiens, UniProt P42681)", "assay": "Inhibition of partial length human TXK expressed in bacterial system"}, "Cytochrome P450 2D6": {"molecular_target": "Cytochrome P450 2D6 (Homo sapiens, UniProt P10635)", "sequence (P10635 whole entry)": "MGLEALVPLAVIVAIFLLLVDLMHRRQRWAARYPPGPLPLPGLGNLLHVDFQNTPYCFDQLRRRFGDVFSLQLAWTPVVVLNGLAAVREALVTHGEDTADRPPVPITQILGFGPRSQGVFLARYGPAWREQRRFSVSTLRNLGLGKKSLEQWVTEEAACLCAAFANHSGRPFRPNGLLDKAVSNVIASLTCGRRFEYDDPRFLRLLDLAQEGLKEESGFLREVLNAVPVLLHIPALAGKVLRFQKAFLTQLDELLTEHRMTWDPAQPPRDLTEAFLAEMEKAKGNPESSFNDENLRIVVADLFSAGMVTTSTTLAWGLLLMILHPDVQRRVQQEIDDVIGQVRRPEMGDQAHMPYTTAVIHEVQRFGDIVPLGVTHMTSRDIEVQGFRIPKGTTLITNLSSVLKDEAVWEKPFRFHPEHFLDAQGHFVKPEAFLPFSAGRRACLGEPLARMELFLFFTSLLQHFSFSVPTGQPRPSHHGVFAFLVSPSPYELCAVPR", "assay": "Inhibition of human liver microsomes CYP2D6 after 30 mins in presence of NADPH", "assay_type": "ADME"}, "Mus musculus [23]": {"tested_on": "Mus musculus", "assay": "Time required for plasma concentration to reach above in vitro BCR-stimulated CD69 expression IC50 in Balb/C mouse KLH antibody response model at 5 to 45 mg/kg, po qd for 14 days", "assay_type": "ADME, organism-based", "settings": "in vivo, 336 h"}, "Mus musculus [24]": {"tested_on": "Mus musculus", "assay": "Antiarthritic activity in DBA/1 mouse model of collagen-induced arthritis inflammation assessed as inhibition of bone resorption end points dosed daily and orally beginning on day of primary immunization by micro-CT analysis", "assay_type": "functional, organism-based"}, "Mus musculus [25]": {"tested_on": "Mus musculus", "assay": "Antiarthritic activity in DBA/1 mouse model of collagen-induced arthritis inflammation assessed as inhibition of inflammation dosed daily and orally beginning on day of primary immunization by H and E staining based microscopy", "assay_type": "functional, organism-based"}, "[26]": {"assay": "Cmax in mouse plasma at 5 mg/kg, administered through oral gavage after 0.25 to 24 hrs by LC/MS/MS analysis", "assay_type": "ADME, organism-based", "design": "dose 5 mg/kg, route oral"}, "Salmonella typhimurium": {"tested_on": "Salmonella typhimurium", "assay": "Mutagenic activity in Salmonella typhimurium by AMES test", "assay_type": "toxicity, organism-based", "settings": "salmonella enterica subsp. enterica serovar typhimurium"}, "[27]": {"assay": "Tmax in cynomolgus monkey plasma at 2 mg/kg, administered through oral gavage after 0.25 to 48 hrs by LC/MS/MS analysis", "assay_type": "ADME, organism-based, Macaca fascicularis"}, "[28]": {"assay": "Permeability of the compound at pH 7.4 by PAMPA", "assay_type": "ADME", "settings": "read-out: permeability"}, "Mus musculus [29]": {"tested_on": "Mus musculus", "assay": "Antiarthritic activity in DBA/1 mouse model of collagen-induced arthritis inflammation assessed reduction in disease severity dosed daily and orally beginning on day of primary immunization", "assay_type": "functional, organism-based"}, "[30]": {"assay": "Oral bioavailability in mouse at 5 mg/kg after 0.25 to 24 hrs by LC/MS/MS analysis", "assay_type": "ADME, organism-based", "settings": "in vivo"}, "[31]": {"assay": "Plasma clearance in mouse at 2 mg/kg, iv through bolus administration after 0.05 to 24 hrs by LC/MS/MS analysis", "assay_type": "ADME, organism-based"}, "[32]": {"assay": "Solubility of the compound in fasted state simulated intestinal fluid", "assay_type": "physicochemical"}, "Mus musculus [33]": {"tested_on": "Mus musculus", "assay": "Antiarthritic activity in DBA/1 mouse model of collagen-induced arthritis inflammation assessed as presence of presence of recognizable small individual bones at foot and ankle at 20 mg/kg, po dosed daily beginning on day of primary immunization by microcomputed tomography imaging analysis", "assay_type": "functional, organism-based"}, "Mus musculus [34]": {"tested_on": "Mus musculus", "assay": "Antiarthritic activity in DBA/1 mouse model of collagen-induced arthritis inflammation assessed as reduction of disease severity at 30 mg/kg, qd administered through oral gavage dosed after day 21 booster immunization", "assay_type": "functional, organism-based"}, "[35]": {"molecular_target": "Tyrosine-protein kinase Blk (Homo sapiens, UniProt P51451)", "sequence (P51451 whole entry)": "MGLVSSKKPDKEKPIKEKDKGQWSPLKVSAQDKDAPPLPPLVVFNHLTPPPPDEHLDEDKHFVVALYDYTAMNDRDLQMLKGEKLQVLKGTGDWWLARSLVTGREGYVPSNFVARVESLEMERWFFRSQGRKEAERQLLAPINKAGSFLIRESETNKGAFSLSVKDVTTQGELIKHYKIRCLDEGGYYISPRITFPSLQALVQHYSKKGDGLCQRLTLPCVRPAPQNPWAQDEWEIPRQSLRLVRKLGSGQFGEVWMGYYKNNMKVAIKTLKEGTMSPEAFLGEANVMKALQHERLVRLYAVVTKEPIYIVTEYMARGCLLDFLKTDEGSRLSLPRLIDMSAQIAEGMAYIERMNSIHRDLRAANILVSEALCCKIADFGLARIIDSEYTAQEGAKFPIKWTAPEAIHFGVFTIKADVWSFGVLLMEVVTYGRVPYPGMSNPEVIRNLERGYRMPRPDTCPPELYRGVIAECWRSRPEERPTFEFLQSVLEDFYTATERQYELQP", "assay": "Inhibition of BLK (unknown origin) expressed in bacterial system"}, "[36]": {"assay": "AUC in Sprague-Dawley rat plasma at 5 mg/kg, administered through oral gavage by LC/MS/MS analysis", "assay_type": "ADME, organism-based"}}, "note": "Calls of active or inactive are those of the source. The rule behind the calls is not given here."}
{"compound": "Cc1c(-c2ccc(C(N)=O)c3[nH]c4cc(C(C)(C)O)ccc4c23)cccc1-n1cnc2ccccc2c1=O", "values": [{"measurement": "AUC", "setting": "[1]", "value": 14.2, "unit": "µM·h"}, {"measurement": "fraction unbound", "setting": "[2]", "value": 0.006}, {"measurement": "IC50", "setting": "[3]", "value": 160, "unit": "nM"}, {"measurement": "IC50", "setting": "[4]", "value": 30, "unit": "nM"}, {"measurement": "IC50", "setting": "Cytochrome P450 2C8", "value": "> 8000", "unit": "nM"}, {"measurement": "clearance", "setting": "[5]", "value": 2.1, "unit": "mL/min/kg"}, {"measurement": "Vd", "setting": "[6]", "value": 3.2, "unit": "L/kg"}, {"measurement": "Activity", "setting": "Mus musculus [7]", "value": "Dose-dependent effect"}, {"measurement": "Papp", "setting": "[8]", "value": 87.6, "unit": "×10⁻⁶ cm/s"}, {"measurement": "IC50", "setting": "[9]", "value": 13, "unit": "nM"}, {"measurement": "Activity", "setting": "Mus musculus [10]", "value": "Dose-dependent effect"}, {"measurement": "IC50", "setting": "[11]", "value": 2060, "unit": "nM"}, {"measurement": "IC50", "setting": "[12]", "value": 50, "unit": "nM"}, {"measurement": "IC50", "setting": "[13]", "value": 3190, "unit": "nM"}, {"measurement": "Activity", "setting": "Mus musculus [14]", "value": "85 - 90%"}, {"measurement": "IC50", "setting": "Cytochrome P450 1A2", "value": "> 40000", "unit": "nM"}, {"measurement": "Cmax", "setting": "[15]", "value": 2000, "unit": "nM"}, {"measurement": "IC50", "setting": "[16]", "value": 110, "unit": "nM"}, {"measurement": "Activity", "setting": "Mus musculus [17]", "value": "Dose-dependent effect"}, {"measurement": "Tmax", "setting": "[18]", "value": 5, "unit": "h"}, {"measurement": "IC50", "setting": "[19]", "value": 370, "unit": "nM"}, {"measurement": "AUC", "setting": "[20]", "value": 32, "unit": "µM·h"}, {"measurement": "Tmax", "setting": "[21]", "value": 1.6, "unit": "h"}, {"measurement": "IC50", "setting": "Cytochrome P450 2C9", "value": "> 8000", "unit": "nM"}, {"measurement": "IC50", "setting": "[22]", "value": 180, "unit": "nM"}, {"measurement": "IC50", "setting": "Cytochrome P450 2D6", "value": "> 40000", "unit": "nM"}, {"measurement": "Time", "setting": "Mus musculus [23]", "value": 5, "unit": "h"}, {"measurement": "Activity", "setting": "Mus musculus [24]", "value": "Active"}, {"measurement": "Activity", "setting": "Mus musculus [25]", "value": "Active"}, {"measurement": "Cmax", "setting": "[26]", "value": 3800, "unit": "nM"}, {"measurement": "Activity", "setting": "Salmonella typhimurium", "value": "Non-Toxic"}, {"measurement": "Tmax", "setting": "[27]", "value": 2.7, "unit": "h"}, {"measurement": "Papp", "setting": "[28]", "value": 102, "unit": "×10⁻⁶ cm/s"}, {"measurement": "Activity", "setting": "Mus musculus [29]", "value": "Dose-dependent effect"}, {"measurement": "bioavailability", "setting": "[30]", "value": 94, "unit": "%"}, {"measurement": "clearance", "setting": "[31]", "value": 4.9, "unit": "mL/min/kg"}, {"measurement": "solubility", "setting": "[32]", "value": 6, "unit": "µg/mL"}, {"measurement": "Activity", "setting": "Mus musculus [33]", "value": "Active"}, {"measurement": "Activity", "setting": "Mus musculus [34]", "value": "Active"}, {"measurement": "IC50", "setting": "[35]", "value": 20, "unit": "nM"}, {"measurement": "AUC", "setting": "[36]", "value": 21.2, "unit": "µM·h"}]}
